Screens (PubChem BioAssay)
This excerpt belongs to a sample that is enriched for hits.
HUVEC prolif 384 = blocks proliferation of human endothelial cells; HUVEC proliferation, CellTiter-Glo luminescence, 72 h; active compounds read low; viability, % at 10 µM (by protocol); hit rate 1.1% among 86,000;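 active = viability at or below 30%; inactive = viability above 30%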
PTEN del growth = suppresses growth of cells with PTEN deletion; viability, % at 10 µM; hit rate 1.2% among 140,000; HCT116 PTEN-null viability, CellTiter-Glo, 60 h; active compounds read low;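 active = viability at or below a set limit, 4 SD under the median of all tested compounds, cut at about 3.7% in these data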;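 note: PTEN knockout HCT116 line with beta catenin targeted HCT116 as companion control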
bCat KO growth = beta-catenin-lacking colon tumor cell growth suppression | HCT116 beta-catenin knockout viability, CellTiter-Glo, 60 h; active compounds read low | viability, % at 10 µM | hit rate 1.5% among 140,000 | AID 818;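 active = viability at or under a set limit, the compound median less 4 SD, cut at about 6% in these data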
H69AR inhibit = growth inhibitors of human H69AR lung tumor cells; H69AR lung tumor viability, ATP luminescence, 72 h; active compounds read low; viability, % at 10 µM; hit rate 6% among 85,000;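 active = viability at or below 40%; inactive = viability above 40%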;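 note: multidrug resistant small cell line overexpressing MRP-1 efflux transporter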
Fibroblast inh = blocks proliferation of human lung fibroblasts; LL 47 human lung fibroblast viability, ATP luminescence; active compounds read low; viability, % at 10 µM; hit rate 1.1% among 85,000;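 active = viability at or below 50% in the single dose screen; inactive = viability above 50%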;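 note: compound exposure lasted 72 h before the ATP readout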
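Material: human lung fibroblast line LL 47, low passage; Evaluation: viability percentage against median untreated-cell control; Buffer or medium: 15% FBS in IMEM; Incubation: 72 h compound exposure at 37 °C after overnight plating; Dosing: 0.1% DMSO in all compound wells; Measured by: CellTiter-Glo luminescence.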
A number is an active result; 0 = inactive; - = no result given.

SMILES | HUVEC prolif 384 | PTEN del growth | bCat KO growth | H69AR inhibit | Fibroblast inh
COc1cc(CNc2ccc3[nH]c(=O)[nH]c3c2)cc(Br)c1OCC(=O)NC(C)(C)C | 0 | 0 | 0 | 9.9 | 0
CCOCCCNS(=O)(=O)c1ccc(NC(=O)N2c3ccccc3Sc3ccccc32)cc1 | - | 0 | 0 | - | -
CCn1c2ccccc2c2nnc(SCc3ccccc3)nc21 | 0 | 0 | 0 | 0 | 0
CNC(=O)C1=C(C)NC(=S)NC1c1cc2c(cc1OC)CCCC2 (centres undefined) | - | 0 | 0 | - | -
Cc1ccc2c(c1)c1c3n2CCN(C(=O)Cn2c(-c4ccccc4)noc2=O)C3CCC1 (centres undefined) | 0 | 0 | 0 | 0 | 0
Cn1c2ccccc2c(=O)c2c(=O)n(C3CCCCC3)c(-c3cccs3)nc21 | 0 | 0 | 0 | 34.2 | 40.6
Cc1ccc(S(=O)(=O)N(C)CCCC(=O)Nc2ccc(C)cc2C)cc1 | - | 0 | 0 | - | -
CCN1c2ccccc2NC2N=C(OC)C(c3ccccc3)C21 (centres undefined) | 2.1 | 1.7 | 1.9 | 1.4 | 7.0
Cc1nn2c(NCC(C)C)c3c(nc2c1-c1ccccc1)CCC3 | 0 | 0 | 0 | 34 | 0
N#Cc1c(NCCCO)nc(NCc2ccccc2)c2c1CCN(Cc1ccccc1)C2 | 0 | 0 | 0 | 0 | 0
COc1ccc(/C=C2\SC(=N)N(c3nccs3)C2=O)cc1OC | - | 0 | 0 | - | -
Cc1ccc(-c2nc3cc(Cl)ccc3o2)cc1 | 0 | 0 | 0 | 0 | 0
COc1ccc(CCn2c(N3CCN(Cc4ccccc4)CC3)nc3c2c(=O)[nH]c(=O)n3C)cc1 | 0 | 0 | 0 | 33 | 0
CCCCn1cnc2cc(NCc3ccncc3)ccc21 | 0 | 0 | 0 | 0 | 0
CCn1c(=O)c(C(=O)Nc2cnccn2)c(O)c2ccccc21 | 0 | - | - | 0 | 0
CCOC(=O)c1c(NC(=O)c2cc(-c3ccc(Cl)s3)nc3ccccc23)sc(C(N)=O)c1C | - | 1.2 | 3.6 | - | -
O=C(CSc1nnnn1-c1cccc2c1CCCC2)N1CCCCC1 | 0 | 0 | 0 | 39.9 | 0
CC(/C=N/NC(=O)c1nn(C)c(C)c1Br)=C\c1ccccc1 | - | 0 | 0 | - | -
Cc1ccc2nc(SCC(=O)Nc3ccccc3N3CCOCC3)c(C#N)cc2c1 | 0 | 0 | 0 | 23.8 | 0
CC(C)C[C@H](NC(=O)OC(C)(C)C)c1nnc(SCc2ccccc2)o1 | 0 | 0 | 0 | 0 | 0
COc1ccccc1N1C(=O)N(C(C)=O)C2C1Nc1ccccc1N2C (centres undefined) | 25.5 | 0 | 0 | 30.5 | 0
O=C(Cn1nnc(-c2ccccc2Cl)n1)N/N=C/c1ccc(-c2cccc(Cl)c2)o1 | - | 0 | 0 | - | -
COCc1nnc(NC(=O)c2ccc(S(=O)(=O)N(C)C3CCCCC3)cc2)o1 | 0 | 0 | 0 | 24.7 | 0
COc1cc(C(C[N+](=O)[O-])c2c(-c3ccccc3)cc3ccccn23)cc(OC)c1OC (centres undefined) | 0 | 0 | 0 | 10.6 | 34.0
Cc1cc2nc(C)n(CCCN)c2cc1C | 0 | 0 | 0 | 13 | 0
SMILES | HUVEC prolif 384 | PTEN del growth | bCat KO growth | H69AR inhibit | Fibroblast inh
Cc1ccccc1NC(=S)NCc1ccc(Cl)cc1 | - | 0 | 0 | - | -
CNC(CC(=O)c1ccc([N+](=O)[O-])cc1)C(Cl)(Cl)Cl (centres undefined) | - | 3.4 | 2.6 | - | -
Cc1ccc(C(=O)N/N=C/c2ccc([N+](=O)[O-])s2)cc1 | 0 | 1.3 | 1.9 | 20.3 | 49.1
Cc1cccc(N2CCN(C(=O)c3ccc(Cl)c(S(=O)(=O)NCc4ccco4)c3)CC2)c1C | 0 | 0 | 0 | 20.7 | 0
COc1ccc(-c2cc(N)n(S(=O)(=O)c3c(F)c(F)c(F)c(F)c3F)n2)cc1OC | 2.2 | 2.1 | 5.7 | 1.4 | 2.6
CSc1nc2sc3c(c2c2nncn12)CCC3 | 0 | 0 | 0 | 0 | 0
CC(/C=C/C=C/c1ccccc1)=N/NC(=O)CNc1ccccc1C | - | 0 | 0 | - | -
COc1ccccc1C(=O)/C=C/c1ccc(N2CCCCC2)c([N+](=O)[O-])c1 | - | 1.4 | 1.5 | - | -
CN1CCN(c2ccc(Cl)cc2NC(=O)C2COc3ccccc3O2)CC1 (centres undefined) | 0 | 0 | 0 | 30.4 | 0
CCN1CCN(c2cc(C)c3cc(NC(=O)c4cncc(Br)c4)ccc3n2)CC1 | 23.4 | 1.2 | 1.0 | 0 | 0
O=C(O)c1ccccc1C(=O)N(Cc1ccccc1)Cc1ccccc1 | 0 | 0 | 0 | 0 | 0
Cc1ccc(C(=O)c2cc(C)sc2NC(=O)CN2CCN(C(=O)c3ccco3)CC2)cc1 | 0 | 0 | 0 | 28.3 | 0
O=C1CC(N(CCc2ccccc2)C(=S)Nc2ccccc2)C(=O)N1c1ccc(Br)cc1 (centres undefined) | - | 2.8 | 1.9 | - | -
CCn1c2ccccc2c2cc(/C=N/n3cnnc3)ccc21 | 0 | 0 | 0 | 0 | 0
COC(=O)C(C)Sc1nc2c(c(-c3ccc(OC)cc3)c1C#N)-c1ccccc1C2=O (centres undefined) | 0 | - | - | 34.2 | 0
COc1ccc(/C=C/C(=O)c2ccccc2O)cc1 | - | 0 | 0 | - | -
COc1ccc(-c2nnc(NC(=O)c3ccc(S(=O)(=O)N4CCc5ccccc5C4)cc3)o2)cc1 | 13.1 | 0 | 0 | 18.4 | 0
COc1ccc(N(C(=O)c2ccco2)S(=O)(=O)c2ccccc2)cc1 | - | 0 | 0 | - | -
CCOC(=O)C1=C(C)NC(C)=C(C(=O)OCC)C1C(=O)OCC(=O)NC(C)C | - | 0 | 0 | - | -
Cc1ccc(S(=O)(=O)Nc2cc3c(C(=O)Nc4ccccc4)c(C)oc3c3ccccc23)cc1 | - | 0 | 0 | - | -
COc1ccc(/C=C/c2ccncc2)c2ccccc12 | 0 | 0 | 0 | 13.8 | 0
Cc1ccc(-n2ncc3c(NCc4ccc5c(c4)OCO5)ncnc32)c(C)c1 | 0 | 0 | 0 | 28.0 | 0
COc1ccc(C2CC(c3ccc(Br)cc3)=NN2C(=O)CSC2=NCCS2)cc1 (centres undefined) | - | 0 | 0 | - | -
Cc1cc(NC(=O)CCCS(=O)(=O)c2nc(-c3cccs3)cc(C(F)(F)F)n2)no1 | - | 3.3 | 0 | - | -
COc1cc(/C=N/NC(=O)CCc2c(C)n[nH]c2C)cc(OC)c1OC | 0 | 0 | 0 | 0 | 0
SMILES | HUVEC prolif 384 | PTEN del growth | bCat KO growth | H69AR inhibit | Fibroblast inh
N#CC1(c2ccc(NC(=O)c3ccccc3F)cc2)CCCC1 | - | 0 | 0 | - | -
COCCCn1c2nc3ccccc3nc2c2c(=O)n(Cc3ccccc3Cl)cnc21 | 27.1 | - | - | 3.2 | 0
CSc1nc2nc3c(c(=O)n2[nH]1)CCCC3 | 0 | 0 | 0 | 0 | 0
CC1Cc2ccccc2N1Cc1nc2cc(Cl)ccc2c(=O)[nH]1 (centres undefined) | 0 | 0 | 0 | 25 | 0
O=C(COC(=O)c1cc(-c2cccs2)nc2ccccc12)NCc1ccco1 | 0 | 0 | 0 | 0 | 0
Nn1c(SCC(=O)NCCC2=CCCCC2)nnc1C(F)(F)F | - | 0 | 0 | - | -
Cc1ccc(C(=O)CC(=O)c2cc(Cl)ccc2O)cc1 | 9.4 | 0 | 0 | 5.2 | 29.8
CCOC(=O)c1cnc(-n2nc(C)cc2C)nc1NCc1ccccc1 | 0 | 0 | 0 | 2.4 | 0
C/C(=C\C(=O)O)C12CC3CC(CC(C3)C1)C2 | 0 | 0 | 0 | 0 | 0
CCN1C(=O)/C(=C2\C=Cc3ccccc3N2CC)SC1=S | - | 0 | 0 | - | -
